FAK inh: inhibitors of human focal adhesion kinase; Q05397; biochemical FAK kinase activity assay; inhibition, %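 (tested at 7 µM)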; 97,000 compounds, 0.84% hits; in the data active = inhibition above about 19%
PLK1 PBD inh: inhibitors of human Plk1 polo box domain binding | P53350 | Plk1 PBD phosphopeptide binding, fluorescence polarization | inhibition, %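 (tested at about 20 µM)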 | 97,000 compounds, 0.13% hits | AID 693; in the data active = inhibition above about 34%, passing the limit was not always enough
EphB4 antag: EphB4-ephrin-B2 interaction antagonism | P54760 | EphB4 LBD / TNYL-RAW-Alexa532 peptide, fluorescence polarization | inhibition, % at 7 µM | 97,000 compounds, 0.15% hits;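 active = inhibition above the screen-wide mean inhibition plus 3 SD, cut at about 15% in these data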
PLK1 kinase inh: PLK1 (human) kinase inhibition; P53350; recombinant PLK1 kinase, TR-FRET peptide phosphorylation; inhibition, % at 10 µM; 97,000 compounds, 0.53% hits; AID 619;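 active = inhibition of 50% or more in the single-concentration screen; inactive = inhibition below 50%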
Cav3 T inh: blocks human Cav3.2 T-type calcium channel. O95180. Cav3.2-expressing cells, Fluo-4 calcium fluorescence FDSS; stronger effect = lower value. B-score at 10 µM. 100,000 compounds, 4% hits. AID 449739;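 active = single-dose well whose peak fluorescence ratio is a statistical outlier from its plate by either plate-standardised score or position-corrected B-score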
Rev-RRE block: inhibitors of HIV-1 Rev-RRE RNA interaction | P05866 | Rev peptide-RRE RNA binding, FRET | inhibition, % at 8 µM | 97,000 compounds, 0.79% hits | AID 704;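 active = inhibition above the screen-wide mean plus 3 SD, cut at about 35% in these data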
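Test system – labelled RRE RNA duplex and labelled Rev peptide · Reagent – labelled Rev peptide · Doses – one concentration, 8 µM nominal · Incubation – 5 + 15 min at 25 °C · Signal – FRET fluorescence readout · Read-out basis – % inhibition of FRET ratio versus controls · Control set – DMSO wells as 0% and neomycin B wells as 100% inhibition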
Numbers stand for hits; i = inactive; nt = no result given; [ ] = another dose, or the depositor's remark. Only some compounds are listed: those with a hit (about 5.3% of all), similar ones and a draw of the others.

SMILES | FAK inh | PLK1 PBD inh | EphB4 antag | PLK1 kinase inh | Cav3 T inh | Rev-RRE block
CCN(CC)S(=O)(=O)c1ccc(NC2c3ccccc3C(=O)N2Cc2ccc3c(c2)OCO3)cc1 (centres undefined) | i | i | i | 66 | i | i
CCOC(=O)Cc1csc(NC(=O)CSc2nnnn2-c2ccc(CC)cc2)n1 | i | i | i | i | -5.4 | i
O=C(CSc1nnc(-c2ccccc2)n1Cc1ccco1)Nc1ccc2c(c1)OCCO2 | i | i | i | i | i | i
CC1CCN(c2cc(N3CCC(C)CC3)c([N+](=O)[O-])cc2/C=C(\C#N)c2nn(-c3ccccc3)c(N)c2C#N)CC1 | i | i | i | 55 | i | i
O=C(Nc1ccc(Cl)cc1)C1=Cc2ccccc2OC1 | i | i | i | i | i | i
CCC1Sc2ccccc2N(CC(=O)NCc2ccc3c(c2)OCO3)C1=O (centres undefined) | nt | nt | nt | nt | i | nt
O=[N+]([O-])c1ccc(N/N=C/c2c[nH]c3ccccc23)cc1 | i | i | i | i | i | 58[fluorescence artefact?]
CCOC(=O)C1=C(C)OC(N)=C(C#N)C1c1c(C)nn(-c2ccccc2)c1Cl (centres undefined) | nt | nt | nt | nt | -9.2 | nt
CCCCOc1ccccc1Cn1c(=O)oc2ccc(C)cc21 | i | i | i | i | i | i
Cc1cc(NC(=O)CCC(=O)N(Cc2ccco2)C(C(=O)NC2CCCC2)c2ccccc2C)no1 (centres undefined) | i | i | i | i | -7.4 | i
COc1ccccc1NS(=O)(=O)c1cc([N+](=O)[O-])ccc1N/N=C/c1c[nH]c2ccccc12 | i | i | i | i | i | 64[fluorescence artefact?]
CC(C)(NC(=O)N1CCOCC1)c1cccc(C(C)(C)NC(=O)N2CCOCC2)c1 | i | i | i | i | i | i
COc1ccc(-n2c(SCCC#N)nnc2-c2cc(Cl)ccc2OC)cc1Cl | i | i | i | i | -4.3 | i
NC(=O)C1(N2CCCCC2)CCN(Cc2ccc(F)cc2)CC1 | i | i | i | i | -4.15 | i
CC1Oc2ccccc2C=C1/C=C1/SC(N2CCOCC2)=NC1=O (centres undefined) | i | i | i | i | i | 36.9
CN1CCN(C(=S)NCCc2ccccc2)CC1 | i | i | i | i | i | i
COc1ccc(CNc2oc(COc3ccc(Cl)cc3)nc2C#N)cc1 | i | i | i | i | -4.43 | i
CCOC(=O)c1cnc2c(C#N)c(C)nn2c1-c1ccccc1 | i | i | i | 64 | i | i
COc1ccc(N2CCN(c3oc(COc4ccccc4)nc3C#N)CC2)cc1 | nt | nt | nt | nt | i | nt
CC1(C)CC2CC(C)(CN2C(=O)COC(=O)c2ccc(Cl)c(N)c2)C1 (centres undefined) | i | i | i | i | -6.45 | i
CSc1nnc(-c2sc(-c3ccccc3)nc2C)n1C | i | i | i | i | i | i
CC(=O)C[C@H]1c2cc(F)ccc2S(=O)(=O)N1c1ccc(N(C)C)cc1 | nt | nt | nt | nt | i | nt
COc1cc2c3nnc(-c4ccc(F)cc4)c-3cn(Cc3cccc(C)c3)c2cc1OC | i | i | i | i | -3.6 | i
C#CCNC(=O)C1=C[C@H](c2coc3ccccc3c2=O)[C@@H](CCCO)[C@H](OCC)O1 | nt | nt | nt | nt | i | nt
CCCCOC(=O)n1c(=O)oc2cc(S(=O)(=O)N3CCCCC3)ccc21 | i | i | i | i | -4.8 | i
SMILES | FAK inh | PLK1 PBD inh | EphB4 antag | PLK1 kinase inh | Cav3 T inh | Rev-RRE block
COc1ccc(CN(C(=O)c2ccco2)c2ccc(Br)cc2)cc1OC | i | i | i | i | -4.6 | i
O=P(O)(O)c1ccccc1OCCOCCOc1ccccc1P(=O)(O)O | nt | nt | nt | nt | i | nt
CCOC(=O)C(CC)(CC)C(=O)/C=C/c1cccc(Br)c1 | i | i | i | i | i | i
CCOc1ccccc1N(C(=O)Cn1nnnc1-c1ccc(C)o1)C(CC)C(=O)NC(C)(C)C (centres undefined) | i | i | i | i | i | i
N#CCSc1nnc(Cc2cccc3ccccc23)n1C1CCCCC1 | i | i | i | i | -5.7 | i
CCn1c(-c2cc3c(C(F)(F)F)nn(C)c3s2)n[nH]c1=S | i | i | i | i | i | i
CC(SCc1ccccc1)C(=O)Nc1ccc2c(c1)OCO2 (centres undefined) | i | i | i | i | i | i
CNc1ccc(Br)cc(C(=O)/C=C/c2cc(OC)ccc2OC)c1=O | i | i | i | i | i | 54.6
CCN(CC(=O)Nc1ccccc1Br)Cc1nc2ccccc2c(=O)[nH]1 | i | i | i | i | i | i
COc1ccc(OC)c(C(c2nnnn2C2CCCC2)N2CCN(c3ccccc3F)CC2)c1 (centres undefined) | i | i | i | i | -6.1 | i
O=C(NC1CCCCC1)C(c1ccco1)N(C(=O)C(F)(F)F)C1CC1 (centres undefined) | i | i | i | i | i | i
Cc1cc(Cl)c(S(=O)(=O)N2CCCCCC2)cc1OCC(=O)NC1CCCCC1 | i | i | i | i | -4.2 | i
COC(=O)n1c(=O)oc2cc(S(=O)(=O)N3CCOCC3)ccc21 | nt | nt | nt | nt | i | nt
Cc1ccc(S(=O)(=O)NC(CC(=O)O)c2ccccc2)cc1 (centres undefined) | i | i | i | i | i | i
C[C@@H]1CCC[C@]2(O[C@H](CCO)C[C@@H](O)[C@@H]2O)O1 | nt | nt | nt | nt | i | nt
Cc1ccc(NC(=O)c2ccc(CN3CCN(C)CC3)cc2)cc1Nc1nccc(-c2cccnc2)n1 | nt | nt | nt | nt | i | nt
CC(CCCCC(=O)Nc1ccc(C(F)(F)F)cc1)NCCc1cnc[nH]1 (centres undefined) | nt | nt | nt | nt | i | nt
Clc1ccccc1CSc1cc2c(nn1)-c1ccccc1CC2 | i | i | i | i | nt | i
CCOC(=O)c1ccc(N2C(=O)C3CC=CCC3C2=O)cc1 (centres undefined) | i | i | i | i | i | i
O=C(CSc1ncnc2c1nnn2-c1ccc(F)cc1)N1CCN(c2ccccc2)CC1 | i | i | i | i | nt | i
Cn1c(=O)[nH]c(=O)c2c1nc(N1CCN(c3cccc(Cl)c3)CC1)n2CCCc1ccccc1 | i | i | i | i | i | i
O=[N+]([O-])c1cccc(/C=C/c2nc(C=Nc3ccc4ccccc4c3)c(O)o2)c1 | i | i | i | i | nt | 49
Cc1ccc(C(=O)CC(=O)c2cccc(F)c2)c(O)c1 | i | i | i | i | i | i
O=C(CC(c1ccccc1)c1ccccc1)Nc1ccc2c(c1)OCCO2 | i | i | i | i | -3.6 | i
C[C@H](NC(=O)c1nc[nH]c1C(=O)NC1CCN(C(=O)OC(C)(C)C)CC1)C(=O)OCc1ccccc1 | nt | nt | nt | nt | i | nt
COc1ccc(C(c2nnnn2C(C)(C)C)N2CCN(c3nc4ccccc4s3)CC2)cc1OC (centres undefined) | nt | nt | nt | nt | -4.03 | nt
CCCCCN(CCCCC)C(=O)C(CCC(=O)O)NC(=O)c1ccc(Cl)c(Cl)c1 (centres undefined) | nt | nt | nt | nt | -8.5 | nt
CC(Nc1ccccc1)c1cc(Cl)ccc1O (centres undefined) | i | i | i | i | -7.11 | i

Screens from PubChem BioAssay.
